Here are results for 21 molecules from ChEMBL document CHEMBL4145626, “Chemical Constituents of Apios americana Tubers and Their Inhibitory Activities on Nitric Oxide Production in Lipopolysaccharide-Stimulated RAW 264.7 Macrophages” (J Nat Prod, 2018).

pIC50: −log10 of the molar value.

The assay relates to RAW264.7. As to the kind of experiment: Inhibition of LPS-induced nitric oxide production in mouse RAW264.7 cells pretreated for 1 hr followed by LPS-stimulation and measured after 24 hrs by Griess assay. It counts as functional, cell-based. Summed up: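 RAW 264.7 macrophages seeded at 0.9 × 10^5 cells/mL and grown 24 h; pretreated with compound 1 h, then stimulated with LPS (1 μg/mL) for 24 h. Accumulated nitrite in medium measured with Griess reagent as NO indicator. IC50 = concentration giving 50% decrease in NO production; means of three independent experiments. NIL (10 μM) as positive control; MTT viability assay run in parallel.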

`COc1cc(O)cc2occ(-c3ccc(O)cc3)c(=O)c12`: the pIC50 was under 6.00.

`O=c1c2c(O)cc(O)cc2oc2oc3cc(O)ccc3c12`: the negative logarithm of the IC50 (pIC50) was under 6.00.

Consider `COc1cc(O[C@@H]2O[C@H](CO)[C@@H](O)[C@H](O)[C@H]2O)cc2occ(-c3ccc(O[C@@H]4O[C@H](CO)[C@@H](O)[C@H](O)[C@H]4O)cc3O)c(=O)c12`, for which the pIC50 is 6.38. The value for `COc1cc(O[C@@H]2O[C@H](CO)[C@@H](O)[C@H](O)[C@H]2O)cc2occ(-c3ccc(O)cc3)c(=O)c12` was under 6.00; that for `O=c1c(-c2ccc(O[C@@H]3O[C@H](CO)[C@@H](O)[C@H](O)[C@H]3O)cc2O)coc2cc(O)cc(O)c12` was under 6.00; that for `O=c1c(-c2ccc(O)cc2O)coc2cc(O[C@@H]3O[C@H](CO[C@@H]4O[C@H](CO)[C@@H](O)[C@H](O)[C@H]4O)[C@@H](O)[C@H](O)[C@H]3O)cc(O)c12` was 6.22. Regarding `O=c1c(-c2ccc(O)cc2)coc2cc(O[C@@H]3O[C@H](CO[C@@H]4O[C@H](CO)[C@@H](O)[C@H](O)[C@H]4O)[C@@H](O)[C@H](O)[C@H]3O)cc(O)c12`, the pIC50 was under 6.00. As for `COc1cc(-c2coc3cc(O)cc(OC)c3c2=O)ccc1O`, the pIC50 is under 6.00. Take `COc1cc(O)cc2c1C(=O)[C@]1(O)c3ccc(O)cc3O[C@@H]1O2`: the pIC50 is 6.42.

In the case of `O=c1c(-c2ccc(O[C@@H]3O[C@H](CO)[C@@H](O)[C@H](O)[C@H]3O)cc2O)coc2cc(O[C@@H]3O[C@H](CO)[C@@H](O)[C@H](O)[C@H]3O)cc(O)c12`, the negative logarithm of the IC50 (pIC50) is 6.15. The value for `O=c1c(-c2ccc(O)cc2)coc2cc(O[C@@H]3O[C@H](CO[C@@H]4O[C@H](CO[C@@H]5O[C@H](CO)[C@@H](O)[C@H](O)[C@H]5O)[C@@H](O)[C@H](O)[C@H]4O)[C@@H](O)[C@H](O)[C@H]3O)cc(O)c12` was under 6.00; that for `COc1cc(-c2coc3cc(O[C@@H]4O[C@H](CO)[C@@H](O)[C@H](O)[C@H]4O)cc(OC)c3c2=O)ccc1O` was under 6.00. With `COc1cc(O)cc2occ(-c3ccc(O)cc3O)c(=O)c12`, the negative-log IC50 (pIC50) is 6.22. The value for `COc1cc(O)cc2occ(-c3ccc(O[C@@H]4O[C@H](CO)[C@@H](O)[C@H](O)[C@H]4O)cc3O)c(=O)c12` was 6.33; that for `COc1cc(O[C@@H]2O[C@H](CO)[C@@H](O)[C@H](O)[C@H]2O)cc2occ(-c3ccc(O)cc3O)c(=O)c12` was under 6.00. The value for `O=c1c(-c2ccc(O)cc2O)coc2cc(O[C@@H]3O[C@H](CO)[C@@H](O)[C@H](O)[C@H]3O)cc(O)c12` was under 6.00.

With `O=c1c(-c2ccc(O)cc2O)coc2cc(O)cc(O)c12`, the pIC50 was under 6.00. For the molecule `NC(=O)NC1NC(=O)NC1=O` (stereo unspecified) [ALLANTOIN], the pIC50 is 6.30.

On to `O=c1c(-c2ccc(O)cc2)coc2cc(O)cc(O)c12` [GENISTEIN], for which the pIC50 is under 6.00. For the molecule `O=c1c(-c2ccc(O)cc2)coc2cc(O[C@@H]3O[C@H](CO)[C@@H](O)[C@H](O)[C@H]3O)cc(O)c12` [GENISTIN], the pIC50 is under 6.00. The value for `CC(=N)NCCCC[C@H](N)C(=O)O` [L-NIL] was 5.81.
